Laboratory results: ChEMBL document CHEMBL1142301, “2'-deoxy cyclic adenosine 5'-diphosphate ribose derivatives: importance of the 2'-hydroxyl motif for the antagonistic activity of 8-substituted cADPR derivatives” (J Med Chem, 2008)
Activity calls are given as the source filed them. No cut-off for these calls is given here.

Key:
Jurkat [1] = assay: Antagonist activity at human cADPR receptor in Jurkat T cells assessed as inhibition of inositol-1,4,5-triphosphate-induced calcium release; format: functional, cell-based
Outline: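 Permeabilized, store-reloaded Jurkat T cells in pH 7.2 intracellular buffer with fura2 free acid (ex 340/380 nm, em 495 nm). Analogues were tested at 100 µM against Ca2+ release triggered by 4 µM InsP3.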

Jurkat [2] = assay: Agonist activity at human cADPR receptor in Jurkat T cells assessed as stimulation of calcium release at 100 uM; format: functional, cell-based
Outline: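 Saponin-permeabilized Jurkat T cells in intracellular buffer (20 mM HEPES, 110 mM KCl, 2 mM MgCl2, 5 mM KH2PO4, 10 mM NaCl, pH 7.2) with no extracellular Ca2+. Cells were kept on ice 2 h to reseal stores, then reloaded with ATP plus creatine phosphate/creatine kinase. Compound was added once stores were refilled. Ca2+ read by fura2 free acid (ex 340/380, em 495 nm), calibrated with CaCl2 and EGTA/Tris.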

[3] = (§1) Antagonist activity at human cADPR receptor in Jurkat T cells assessed as inhibition of cyclic ADP-ribose-induced calcium release; format: functional, cell-based
Outline: (§2)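 Jurkat T cells were saponin-permeabilized, resealed 2 h on ice and reloaded with Ca2+ via ATP and a creatine phosphate/creatine kinase regenerating system, in pH 7.2 KCl/HEPES intracellular buffer. Analogue inhibition of Ca2+ release evoked by 30 µM cADPR was followed by fura2 ratio (340/380 nm ex, 495 nm em), calibrated per run. IC50 values were taken from concentration–response curves.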

[4] = (§3) Agonist activity at human cADPR receptor in sea urchin egg homogenates assessed as stimulation of calcium release; format: functional, tissue-based, Lytechinus pictus
Outline: (§4)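 Lytechinus pictus eggs were spawned by intracoelomic 0.5 M KCl, dejellied and washed. Eggs were homogenized in 250 mM K gluconate, 250 mM N-methylglucamine, 20 mM HEPES, 1 mM MgCl2, pH 7.2, with 1 mM ATP, creatine kinase, phosphocreatine and protease inhibitors. Ca2+ read with 3 µM fluo-3 at 17 °C (ex 506, em 526 nm) in stirred homogenate. EC50/IC50 values come from concentration–response curves.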

[5] = Antagonist activity at cADPR receptor in sea urchin egg homogenates assessed as inhibition of calcium release; format: functional, tissue-based, Lytechinus pictus; outline: as §4
Jurkat [6] = assay: Agonist activity at human cADPR receptor in Jurkat T cells assessed as stimulation of calcium release at 100 uM
Lytechinus pictus [7] = assay: as §3; format: functional, tissue-based; outline: as §4
Lytechinus pictus [8] = assay: Agonist activity at human cADPR receptor in intact sea urchin egg assessed as stimulation of calcium release; format: functional
Outline: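 Intact Lytechinus pictus eggs were microinjected with rhod dextran (~10 µM intracellular), then exposed to 100 or 400 µM analogue in the bath. Ca2+ was imaged by confocal microscopy (ex 543 nm, em >560 nm).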

Jurkat [9] = assay: as §1; format: functional, cell-based; outline: as §2

Compound | Activity (Jurkat [1]) | Activity (Jurkat [2]) | IC50 [3] | further results
Nc1c2ncn3c2nc[n+]1[C@@H]1O[C@H](COP(=O)([O-])OP(=O)(O)OC[C@H]2O[C@@H]3[C@H](O)[C@@H]2O)[C@@H](O)[C@H]1O | inactive | Active |  | 
Nc1nc2c(N)[n+]3cnc2n1[C@H]1C[C@H](O)[C@@H](COP(=O)(O)OP(=O)([O-])OC[C@H]2O[C@@H]3[C@H](O)[C@@H]2O)O1 | inactive | Active | 6 µM | EC50 [4]: > 89 µM; IC50 [5]: 0.22 µM
Nc1c2nc(-c3ccccc3)n3c2nc[n+]1[C@@H]1O[C@H](COP(=O)([O-])OP(=O)(O)OC[C@H]2O[C@@H]3[C@H](O)[C@@H]2O)[C@@H](O)[C@H]1O |  | Active |  | 
Nc1c2nc(-c3ccccc3)n3c2nc[n+]1[C@@H]1O[C@H](COP(=O)([O-])OP(=O)(O)OC[C@H]2O[C@@H]3C[C@@H]2O)[C@@H](O)[C@H]1O |  | Active |  | 
Nc1c2nc(Br)n3c2nc[n+]1[C@@H]1O[C@H](COP(=O)([O-])OP(=O)(O)OC[C@H]2O[C@@H]3[C@H](O)[C@@H]2O)[C@@H](O)[C@H]1O | inactive | Active | 10 µM | 
Nc1nc2c(N)[n+]3cnc2n1[C@@H]1O[C@H](COP(=O)(O)OP(=O)([O-])OC[C@H]2O[C@@H]3[C@H](O)[C@@H]2O)[C@@H](O)[C@H]1O | inactive | Active | 0.2 µM | EC50 [4]: 89 µM; IC50 [5]: 0.105 µM; Activity (Jurkat [6]): Active
COc1nc2c(N)[n+]3cnc2n1[C@H]1C[C@H](O)[C@@H](COP(=O)(O)OP(=O)([O-])OC[C@H]2O[C@@H]3[C@H](O)[C@@H]2O)O1 | inactive | Active | 8 µM | 
Nc1c2nc(Br)n3c2nc[n+]1[C@@H]1O[C@H](COP(=O)([O-])OP(=O)(O)OC[C@H]2O[C@@H]3C[C@@H]2O)[C@@H](O)[C@H]1O |  | Active |  | Activity (Lytechinus pictus [7]): Active; Activity (Lytechinus pictus [8]): Active
Nc1c2ccn3c2nc[n+]1[C@@H]1O[C@H](COP(=O)([O-])OP(=O)(O)OC[C@H]2O[C@@H]3C[C@@H]2O)[C@@H](O)[C@H]1O |  | Active |  | Activity (Jurkat [9]): inactive
